The values below come from ChEMBL document CHEMBL2034852, “Flacourtosides A-F, phenolic glycosides isolated from Flacourtia ramontchi” (J Nat Prod, 2012).

pIC50: −log10 of the molar value. Calls of active or inactive are those of the source. The calls are words filed in the database; no cut-off is given here. A value given as a limit tells only on which side of the number the result lay.

As usually defined, the CC50 is the concentration that lowers cell viability or growth by half. The pIC50 is the IC50 on a negative log10 scale, so that one unit is a factor of ten.

Data set [1] is described as follows: (§1) Cytotoxicity against African green monkey Vero cells after 6 to 7 days by MTS assay. The data set is classed as cell-based. The note with it: chlorocebus sabaeus, Vero cells. In outline: (§2)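 Vero cells (subcultured 1:4, grown 7 days) seeded at 25 000 cells per well with serial compound dilutions in MEM Rega3 with 2% FCS, L-glutamine and bicarbonate. Incubated 6−7 days at 37 °C, 5% CO2. Medium then replaced with 5% MTS in phenol red-free medium for 1.5 h, A498 read. CC50 taken from dose−response curves as % of controls; multiple independent experiments.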
On the technique in general: Tetrazolium dyes change colour on reduction, which living cells bring about.

Data set [2] is described as follows: Inhibition of Dengue virus NS5 polymerase assessed as inhibition of radiolabeled guanosine incorporation into homopolymeric cytosine RNA template by liquid scintillation counting. In outline: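 DENV-2 NS5 polymerase, produced and purified by a prior method, assayed by radiolabeled guanosine incorporation on a homopolymeric cytosine RNA template. IC50 fitted by % enzyme activity = 100/[…], with I the inhibitor concentration; 3′-deoxy-GTP served as reference.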

The subject of the next data set is Chikungunya virus. Nature of the data set: Antiviral activity against Chikungunya virus infected in Vero cells assessed as inhibition of virus-induced cytopathic effect after 6 to 7 days by MTS assay. Type of data set: functional, cell-based.
The subject of the next data set is Vero. The description is as §1. The data set is classed as cell-based. Conditions: chlorocebus sabaeus, vero. In short, it runs like this:
as §2

Turning to `C=C(C)[C@@H]1CC[C@]2(C(=O)O)CC[C@]3(C)[C@H](CC[C@@H]4[C@@]5(C)CC[C@H](OC(=O)/C=C/c6ccc(O)c(O)c6)C(C)(C)[C@@H]5CC[C@]43C)[C@@H]12`, the 50% cytotoxic concentration (CC50) in data set [1] came to 6.9 µM. Besides, the negative logarithm of the IC50 (pIC50) in data set [2] is 6.07.
On to `Nc1nc2c(ncn2[C@@H]2O[C@H](COP(=O)(O)OP(=O)(O)OP(=O)(O)O)C[C@H]2O)c(=O)[nH]1`, for which the pIC50 in data set [2] is 7.70.
In the case of `O=Cc1cc(O)ccc1O[C@@H]1O[C@H](COC(=O)c2ccccc2)[C@@H](O)[C@H](O)[C@H]1O` [FLACOURTOSIDE B], the pIC50 in data set [2] is 4.15. In the data set with Chikungunya virus, the result was inactive.
On the same counts, the results for `O=Cc1cc(O)ccc1O[C@@H]1O[C@H](COC(=O)c2ccccc2)[C@@H](O)[C@H](O[C@@H]2O[C@H](COC(=O)c3ccccc3)[C@@H](O)[C@H](O)[C@H]2O)[C@H]1O` [FLACOURTOSIDE C] are 4.62 and “inactive”.
Take `O=C(OC[C@H]1O[C@@H](Oc2ccc(O)cc2COC(=O)C2(O)CC(=O)[C@@H](O)[C@@H](O)[C@H]2O)[C@H](OC(=O)c2ccccc2)[C@@H](O)[C@@H]1O)c1ccccc1` (some centres undefined) [FLACOURTOSIDE D]: the negative-log IC50 (pIC50) in data set [2] is 4.45. Further, in the data set with Chikungunya virus, the result was inactive.
Turning to `O=C(OC[C@H]1O[C@@H](Oc2ccc(O)cc2COC(=O)[C@@]2(O)[C@H](O)C=CC(=O)[C@@H]2O)[C@H](O)[C@@H](OC(=O)c2ccccc2)[C@@H]1O)c1ccccc1` [FLACOURTOSIDE E], the Activity entry with Vero is recorded as “Non-toxic”. Also, the pIC50 in data set [2] was 4.87. Moreover, the outcome in the data set with Chikungunya virus was inactive.
Turning to `O=C(OC[C@H]1O[C@@H](Oc2ccc(O)cc2COC(=O)[C@@]2(O)[C@H](O)C=CC(=O)[C@@H]2OC(=O)c2ccccc2)[C@H](OC(=O)c2ccccc2)[C@@H](O)[C@@H]1O)c1ccccc1` [FLACOURTOSIDE F], the pIC50 in data set [2] is 4.40. Further, the outcome with Chikungunya virus was inactive.
As for `O=C(OC[C@H]1O[C@@H](Oc2ccc(O)cc2COC(=O)c2ccccc2O)[C@H](O)[C@@H](O)[C@@H]1O)c1ccccc1` [ITOSIDE H], the pIC50 in data set [2] was 4.42.
Same read-out and setting: with `O=C(OC[C@H]1O[C@@H](Oc2ccc(O)cc2CO)[C@H](O)[C@@H](O)[C@@H]1O)c1ccccc1` [POLIOTHYRSOSIDE] the figure was less than 4.30.
For `O=C(OC[C@H]1O[C@@H](Oc2ccc(O)cc2COC(=O)c2cccc(O)c2O)[C@H](OC(=O)c2ccccc2)[C@@H](O)[C@@H]1O)c1ccccc1` [SCOLOCHINENOSIDE D], in the data set on Vero, the Activity result is given as “Non-toxic”. Moreover, the pIC50 in data set [2] is 5.02.
Consider `O=C(OC[C@H]1O[C@@H](Oc2ccc(O)cc2COC(=O)[C@@]2(O)[C@H](O)C=CC(=O)[C@@H]2O)[C@H](OC(=O)c2ccccc2)[C@@H](O)[C@@H]1O)c1ccccc1` [XYLOSMIN], for which, in data set [2], the pIC50 was 4.61.
